Laboratory results published in ChEMBL document CHEMBL3272049, “Estrogen potentiating activity of two spiro compounds having approximately similar molecular dimensions to stilbestrol” (1977).

Columns and labels:
Type in all cases: functional
Settings in all cases: route intraperitoneal
Mus musculus [1] = experiment: Estrogenic activity in albino CFLP-ICI strain 1 mouse assessed as change in uterus weight at 0.1 mg/kg, ip qd for three consecutive days measured 24 hrs post last dose (reference value: 6.9 +/- 0.7 mg)
Mus musculus [2] = experiment: Estrogenic activity in albino CFLP-ICI strain 1 mouse assessed as change in uterus weight at 10 mg/kg, ip qd for three consecutive days measured 24 hrs post last dose (reference value: 6.9 +/- 0.7 mg)
Mus musculus [3] = experiment: Estrogenic activity in albino CFLP-ICI strain 1 mouse assessed as uterine ratio at 0.1 mg/kg, ip qd for three consecutive days measured 24 hrs post last dose relative to body weight
Mus musculus [4] = experiment: Estrogenic activity in albino CFLP-ICI strain 1 mouse assessed as uterine ratio at 10 mg/kg, ip qd for three consecutive days measured 24 hrs post last dose relative to body weight
Mus musculus [5] = experiment: Potentiation of stilbesterol-induced estrogenic activity in albino CFLP-ICI strain 1 mouse assessed as change in uterus weight at 0.01 mg/kg, ip qd for three consecutive days measured 24 hrs post last dose relative to control
Outline: (§1)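 Mice received stilbestrol 0.01 mg/kg together with graded doses of spiro derivative, both in arachis oil, ip once daily at 10.00 h for three consecutive days; comparison group got stilbestrol alone. Killed by cervical dislocation 24 h after final dose. Uteri dissected free of fat, blotted and weighed. Uterine ratio = uterine weight (mg)/body weight (g) × 100; mean ± SE.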

Mus musculus [6] = experiment: Potentiation of stilbesterol-induced estrogenic activity in albino CFLP-ICI strain 1 mouse assessed as change in uterus weight at 10 mg/kg, ip qd for three consecutive days measured 24 hrs post last dose relative to control; outline: as §1
Mus musculus [7] = experiment: Potentiation of stilbesterol-induced estrogenic activity in albino CFLP-ICI strain 1 mouse assessed as change in uterus weight at 0.001 mg/kg, ip qd for three consecutive days measured 24 hrs post last dose relative to control; outline: as §1
Mus musculus [8] = experiment: Potentiation of stilbesterol-induced estrogenic activity in albino CFLP-ICI strain 1 mouse assessed as change in uterus weight at 0.1 mg/kg, ip qd for three consecutive days measured 24 hrs post last dose relative to control; outline: as §1
Mus musculus [9] = experiment: Potentiation of stilbesterol-induced estrogenic activity in albino CFLP-ICI strain 1 mouse assessed as uterine ratio at 0.01 mg/kg, ip qd for three consecutive days measured 24 hrs post last dose relative to body weight; outline: as §1
Mus musculus [10] = experiment: Potentiation of stilbesterol-induced estrogenic activity in albino CFLP-ICI strain 1 mouse assessed as uterine ratio at 10 mg/kg, ip qd for three consecutive days measured 24 hrs post last dose relative to body weight; outline: as §1
Mus musculus [11] = experiment: Potentiation of stilbesterol-induced estrogenic activity in albino CFLP-ICI strain 1 mouse assessed as uterine ratio at 0.001 mg/kg, ip qd for three consecutive days measured 24 hrs post last dose relative to body weight; outline: as §1
Mus musculus [12] = experiment: Potentiation of stilbesterol-induced estrogenic activity in albino CFLP-ICI strain 1 mouse assessed as uterine ratio at 0.1 mg/kg, ip qd for three consecutive days measured 24 hrs post last dose relative to body weight; outline: as §1
Mus musculus [13] = experiment: Estrogenic activity in albino CFLP-ICI strain 1 mouse assessed as change in uterus weight at 0.01 mg/kg, ip qd for three consecutive days measured 24 hrs post last dose (reference value: 6.9 +/- 0.7 mg)
Mus musculus [14] = experiment: Estrogenic activity in albino CFLP-ICI strain 1 mouse assessed as uterine ratio at 0.01 mg/kg, ip qd for three consecutive days measured 24 hrs post last dose relative to body weight

Row | Structure (SMILES) | Activity (Mus musculus [1]) [mg] | Activity (Mus musculus [2]) [mg] | Ratio (Mus musculus [3]) | Ratio (Mus musculus [4]) | Activity (Mus musculus [5]) [mg] | Activity (Mus musculus [6]) [mg] | Activity (Mus musculus [7]) [mg] | Activity (Mus musculus [8]) [mg] | Ratio (Mus musculus [9]) | Ratio (Mus musculus [10]) | Ratio (Mus musculus [11]) | Ratio (Mus musculus [12]) | Activity (Mus musculus [13]) [mg] | Ratio (Mus musculus [14])
1 | O=C1CCC2(CC1)CCc1ccccc1C2=O | 10 | 6.9 | 78 | 64 | 37.1 | 36.5 | 29.9 | 30.7 | 377 | 293 | 306 | 293 |  | 
2 | CC/C(=C(/CC)c1ccc(O)cc1)c1ccc(O)cc1 [DIETHYLSTILBESTROL] |  |  |  |  |  |  |  |  |  |  |  |  | 17.5 | 167
3 | OC1CCC2(CC1)Cc1ccccc1C2O (configuration not stated) | 7.4 | 9.7 | 80 | 86 | 24.5 | 29.2 |  |  | 225 | 247 |  |  |  | 
